Converted amounts (≈) assume the structure as drawn. The source made the active and inactive calls. No cut-off for these calls is given here.
How the values were obtained:
[1] = Volume of distribution at steady state in rat at 1 mg/kg, iv and 3 mg/kg, po; format: ADME, organism-based; details: in vivo, read-out: Vdss
How it was run: (§1)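 Cross-species pharmacokinetics (rat, dog, monkey), n = 3 per species. Parameters were derived from 1 mg/kg iv or 3 mg/kg po profiles: blood clearance, Vss, half-life and oral bioavailability.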

[2] = Volume of distribution at steady state in monkey at 1 mg/kg, iv and 3 mg/kg, po; format: ADME, organism-based, Macaca mulatta; details: rhesus monkey, in vivo, read-out: Vdss; how it was run: as §1
[3] = Clearance in rat blood at 1 mg/kg, iv and 3 mg/kg, po; format: ADME, organism-based; how it was run: as §1
P2X purinoceptor 7 [4] = target: T1, P2X purinoceptor 7 (Rattus norvegicus, UniProt Q64663); assay: Antagonist activity at rat recombinant P2X7 receptor; format: functional
T1 sequence (Q64663 whole entry): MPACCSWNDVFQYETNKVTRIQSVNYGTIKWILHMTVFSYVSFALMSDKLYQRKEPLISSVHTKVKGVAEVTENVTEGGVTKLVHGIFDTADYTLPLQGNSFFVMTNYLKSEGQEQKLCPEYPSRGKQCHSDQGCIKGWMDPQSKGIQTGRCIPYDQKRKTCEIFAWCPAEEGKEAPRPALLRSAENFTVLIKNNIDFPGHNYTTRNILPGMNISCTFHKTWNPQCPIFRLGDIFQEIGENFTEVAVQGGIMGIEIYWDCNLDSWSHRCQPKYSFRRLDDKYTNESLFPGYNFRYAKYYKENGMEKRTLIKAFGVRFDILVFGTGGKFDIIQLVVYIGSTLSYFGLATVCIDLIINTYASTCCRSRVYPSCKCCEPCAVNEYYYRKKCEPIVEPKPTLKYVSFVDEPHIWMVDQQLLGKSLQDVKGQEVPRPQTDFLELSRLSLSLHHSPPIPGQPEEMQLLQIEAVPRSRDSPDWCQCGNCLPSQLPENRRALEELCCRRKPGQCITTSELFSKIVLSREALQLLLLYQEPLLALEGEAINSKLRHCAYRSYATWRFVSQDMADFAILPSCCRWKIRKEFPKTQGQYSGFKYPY

[5] = Half life in rat at 1 mg/kg, iv and 3 mg/kg, po; format: ADME, organism-based; details: in vivo; how it was run: as §1
[6] = Clearance in monkey blood at 1 mg/kg, iv and 3 mg/kg, po; format: ADME, organism-based, Macaca mulatta; details: rhesus monkey; how it was run: as §1
[7] = Half life in dog at 1 mg/kg, iv and 3 mg/kg, po; format: ADME, organism-based, Canis lupus familiaris; details: in vivo; how it was run: as §1
[8] = Half life in monkey at 1 mg/kg, iv and 3 mg/kg, po; format: ADME, organism-based, Macaca mulatta; details: rhesus monkey, in vivo; how it was run: as §1
[9] = Oral bioavailability in monkey at 1 mg/kg, iv and 3 mg/kg, po; format: ADME, organism-based, Macaca mulatta; details: rhesus monkey, in vivo; how it was run: as §1
[10] = Clearance in dog blood at 1 mg/kg, iv and 3 mg/kg, po; format: ADME, organism-based, Canis lupus familiaris; how it was run: as §1
[11] = Oral bioavailability in dog at 1 mg/kg, iv and 3 mg/kg, po; format: ADME, organism-based, Canis lupus familiaris; details: in vivo; how it was run: as §1
[12] = Volume of distribution at steady state in dog at 1 mg/kg, iv and 3 mg/kg, po; format: ADME, organism-based, Canis lupus familiaris; details: in vivo, read-out: Vdss; how it was run: as §1
P2X purinoceptor 7 [13] = target: T2, P2X purinoceptor 7 (Homo sapiens, UniProt Q99572); assay: Antagonist activity at human recombinant P2X7 receptor expressed in HEK293 cells by ethidium accumulation assay; format: functional, cell-based
T2 sequence (Q99572 whole entry): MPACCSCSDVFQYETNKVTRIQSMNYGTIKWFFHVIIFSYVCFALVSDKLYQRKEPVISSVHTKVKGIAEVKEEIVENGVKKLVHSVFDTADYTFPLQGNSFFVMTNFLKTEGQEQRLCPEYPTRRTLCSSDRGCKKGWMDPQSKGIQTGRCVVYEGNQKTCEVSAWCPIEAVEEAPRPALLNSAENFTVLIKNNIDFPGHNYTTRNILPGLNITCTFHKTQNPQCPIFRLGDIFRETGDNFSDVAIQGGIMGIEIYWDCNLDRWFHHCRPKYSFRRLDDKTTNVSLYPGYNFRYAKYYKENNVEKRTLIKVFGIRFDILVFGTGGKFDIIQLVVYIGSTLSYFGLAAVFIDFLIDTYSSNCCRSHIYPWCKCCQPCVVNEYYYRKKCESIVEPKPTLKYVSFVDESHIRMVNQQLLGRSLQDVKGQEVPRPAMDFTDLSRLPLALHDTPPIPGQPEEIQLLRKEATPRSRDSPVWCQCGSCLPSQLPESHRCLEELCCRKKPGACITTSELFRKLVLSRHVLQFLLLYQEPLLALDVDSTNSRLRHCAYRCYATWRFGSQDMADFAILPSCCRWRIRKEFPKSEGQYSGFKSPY
How it was run: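 Ethidium accumulation read-out: ATP activation of the receptor opens a large pore, and uptake of ethidium bromide dye into the cells is measured by fluorescence.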

[14] = Half life in rat blood at 1 mg/kg, iv; format: ADME, organism-based; set-up: dose 1 mg/kg, route intravenous
[15] = (§2) Clearance in rat blood at 1 mg/kg, iv; format: ADME, organism-based; set-up: dose 1 mg/kg, route intravenous; details: blood
How it was run: (§3)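 Rat blood clearance was determined after a single iv infusion at 1 mg/kg.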

[16] = Metabolic stability in rat liver microsomes assessed as intrinsic clearance measured per gram of tissue; format: ADME, Microsome
Rattus norvegicus [17] = assay: as §2; format: ADME, organism-based; set-up: dose 1 mg/kg, route intravenous; details: in vivo; how it was run: as §3
[18] = Oral bioavailability in rat at 1 mg/kg, iv and 3 mg/kg, po; format: ADME, organism-based; details: in vivo; how it was run: as §1
Rattus norvegicus [19] = assay: Reversal of FCA-induced hypersensitivity in rat chronic joint pain model at 20 mg/kg, po after 1 to 6 hrs; format: functional, organism-based; set-up: dose 20 mg/kg
How it was run: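 Chronic joint pain model in rat. Hypersensitivity was induced by intra-articular FCA, and oral dosing at 20 mg/kg began 13 days post FCA. Response was assessed at 1, 3 and 6 h post-dose. Celecoxib at 30 mg/kg po served as comparator.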

[20] = Ratio of drug level in brain to plasma in rat chronic joint pain model at 20 mg/kg, po after 1 hr; format: ADME, organism-based; set-up: dose 20 mg/kg, route oral; details: brain and plasma, read-out: BBR
[21] = Protein binding in rat plasma; format: ADME, cell-free; details: read-out: PPB (converted)
[22] = Solubility of the compound in FeSSIF; format: physicochemical
[23] = Drug level in rat chronic joint pain model blood at 20 mg/kg, po after 1 hr; format: ADME, organism-based; set-up: dose 20 mg/kg, route oral; details: read-out: Drug uptake
How it was run: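 In the rat chronic joint pain model, blood concentrations were measured 1.0 h after a 20 mg/kg oral dose.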

MDCK = assay: Efflux ratio of permeability from apical to basolateral side over basolateral to apical side in MDCK cells expressing MDR; format: ADME, cell-based, Canis lupus familiaris; details: dog
[24] = Clearance in rat at 3 mg/kg, po; format: ADME, organism-based; set-up: dose 3 mg/kg, route oral; details: in vivo
[25] = Cmax in rat at 3 mg/kg, po; format: ADME, organism-based; set-up: dose 3 mg/kg, route oral; details: in vivo
[26] = Half life in rat at 3 mg/kg, po; format: ADME, organism-based; set-up: dose 3 mg/kg, route oral; details: in vivo
[27] = Lipophilicity, log D of the compound at pH 7.4; format: physicochemical; details: buffer

CN1C(=O)CC[C@H]1C(=O)NCc1cccc(C(F)(F)F)c1Cl [GSK1482160]
Vd [1]: 1 L/kg
Vd [2]: 1.1 L/kg
clearance [3]: 9 mL/min/kg
IC50 (P2X purinoceptor 7 [4]): 251 nM
half-life [5]: 1.5 h
clearance [6]: 17 mL/min/kg
half-life [7]: 0.7 h
half-life [8]: 0.9 h
bioavailability [9]: 57%
clearance [10]: 14 mL/min/kg
bioavailability [11]: 69%
Vd [12]: 0.9 L/kg

CN1C(=O)C(F)(F)C[C@H]1C(=O)NCc1cccc(C(F)(F)F)c1Cl
IC50 (P2X purinoceptor 7 [13]): 3.98 nM

CN1C[C@@H](C(=O)NCc2cccc(Cl)c2Cl)N(C)C1=O
half-life [14]: 0.4 h
clearance [15]: 49 mL/min/kg
IC50 (P2X purinoceptor 7 [13]): 10 nM

CN1C[C@@H](C(=O)NCc2ccc(Cl)cc2Cl)N(C)C1=O
half-life [14]: 0.6 h
CLint scaled [16]: < 0.5 mL/min/g
clearance (Rattus norvegicus [17]): 30 mL/min/kg
IC50 (P2X purinoceptor 7 [13]): 2 nM

CN1C(=O)COC[C@H]1C(=O)NCc1cccc(C(F)(F)F)c1Cl
IC50 (P2X purinoceptor 7 [13]): 3.98 nM

CN1C(=O)NC[C@H]1C(=O)NCc1ccc(Cl)cc1Cl
Vd [1]: 1.3 L/kg
half-life [14]: 2.8 h
Vd [2]: 1.2 L/kg
bioavailability [18]: 100%
clearance [3]: 6 mL/min/kg
half-life [5]: 2.8 h
Activity (Rattus norvegicus [19]): Active
clearance [6]: 7 mL/min/kg
half-life [7]: 5.7 h
half-life [8]: 2.9 h
bioavailability [9]: 99%
clearance [15]: 6 mL/min/kg
clearance [10]: 2 mL/min/kg
IC50 (P2X purinoceptor 7 [13]): 10 nM
Kp at 1 h [20]: 0.3
bioavailability [11]: 100%
fraction unbound [21]: 0.35
Vd [12]: 0.8 L/kg
solubility [22]: 780 µg/mL (≈ 2580 µM)
concentration at 1 h [23]: 56.4 µM

CN1C(=O)N(c2nccn2C)C[C@H]1C(=O)NCc1cccc(C(F)(F)F)c1Cl
IC50 (P2X purinoceptor 7 [13]): 3.98 nM
Ratio (MDCK): 5.3

CN1C(=O)NC[C@H]1C(=O)NCc1cccc(C(F)(F)F)c1Cl
IC50 (P2X purinoceptor 7 [13]): 3.98 nM
Ratio (MDCK): 2.1

Cc1cccc(N2C[C@@H](C(=O)NCc3cccc(C(F)(F)F)c3Cl)N(C)C2=O)n1
IC50 (P2X purinoceptor 7 [13]): 79.4 nM

CN1CCC(N2C[C@@H](C(=O)NCc3cccc(C(F)(F)F)c3Cl)N(C)C2=O)CC1
IC50 (P2X purinoceptor 7 [13]): 31.6 nM
Ratio (MDCK): 3.2

CN1C(=O)NC[C@H]1C(=O)NCc1cccc(Cl)c1Cl
IC50 (P2X purinoceptor 7 [13]): 25.1 nM

CN1C(=O)OC[C@H]1C(=O)NCc1cccc(C(F)(F)F)c1Cl
IC50 (P2X purinoceptor 7 [13]): 15.8 nM

CN1C(=O)C(C)(C)C[C@H]1C(=O)NCc1cccc(C(F)(F)F)c1Cl
IC50 (P2X purinoceptor 7 [13]): 25.1 nM

Cc1ncccc1N1C[C@@H](C(=O)NCc2ccc(Cl)cc2Cl)N(C)C1=O
IC50 (P2X purinoceptor 7 [4]): 63.1 nM
CL/F [24]: 17 mL/min/kg
Cmax [25]: 1070 ng/mL
half-life [26]: 2.3 h
Activity (Rattus norvegicus [19]): inactive
IC50 (P2X purinoceptor 7 [13]): 10 nM
Ratio (MDCK): 4.9
Kp at 1 h [20]: < 0.1
logD [27]: 2.2
concentration at 1 h [23]: 16.8 µM

CN1C(=O)N(c2cn(C)cn2)C[C@H]1C(=O)NCc1cccc(C(F)(F)F)c1Cl
IC50 (P2X purinoceptor 7 [13]): 2.51 nM

Cc1cc(N2C[C@@H](C(=O)NCc3cccc(C(F)(F)F)c3Cl)N(C)C2=O)ccn1
IC50 (P2X purinoceptor 7 [13]): 10 nM
Ratio (MDCK): 1.9

CN1C(=O)N(CCN2CCOCC2)C[C@H]1C(=O)NCc1cccc(C(F)(F)F)c1Cl
IC50 (P2X purinoceptor 7 [13]): 25.1 nM
Ratio (MDCK): 11.9

Cc1ncccc1N1C[C@@H](C(=O)NCc2cccc(C(F)(F)F)c2Cl)N(C)C1=O
IC50 (P2X purinoceptor 7 [13]): 5.01 nM
Ratio (MDCK): 4.4
